{
  "source": "ChEMBL document CHEMBL1122808",
  "about": "“Substituent effects on reactivity and spectral parameters of cephalosporins” (J Med Chem, 1984)",
  "key": {"[1]": {"experiment": "Hydrolysis rate constant at pH 9.6", "type": "ADME", "conditions": "buffer", "how_it_was_run": "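Alkaline hydrolysis was followed by UV spectrophotometry on aqueous cephalosporin solutions at 6 × 10^-4 M and 35.0 ± 0.1 °C, with pH held at 9.60 ± 0.02 by borate buffer.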"}, "[2]": {"experiment": "Hydrolysis rate constant at pH 10", "type": "ADME", "conditions": "buffer"}},
  "note": "Where “and” joins values, the source holds several entries; their conditions need not be identical. Identical values can stand only once.",
  "data": [
    {"compound": "CCN(CC)C(=S)SCC1=C(C(=O)O)N2C(=O)C(NC(=O)Cc3cccs3)C2SC1", "note": "(configuration not stated)", "values": [
      {"measurement": "k", "setting": "[1]", "result": 0.067, "unit": "h⁻¹"}
    ]},
    {"compound": "Cc1nc(CC(=O)NC2C(=O)N3C(C(=O)O)=C(CSc4nnc(C)o4)CSC23)no1", "note": "(configuration not stated)", "values": [
      {"measurement": "k", "setting": "[1]", "result": 0.105, "unit": "h⁻¹"}
    ]},
    {"compound": "O=C(Cc1cccs1)NC1C(=O)N2C(C(=O)O)=C(CSc3c[nH]nn3)CSC12", "note": "(configuration not stated)", "values": [
      {"measurement": "k", "setting": "[1]", "result": 0.028, "unit": "h⁻¹"}
    ]},
    {"compound": "O=C(Cc1cccs1)NC1C(=O)N2C(C(=O)O)=C(CSC3=CCC=CC3)CSC12", "note": "(configuration not stated)", "values": [
      {"measurement": "k", "setting": "[1]", "result": 0.019, "unit": "h⁻¹"}
    ]},
    {"compound": "O=C(Cc1cccs1)NC1C(=O)N2C(C(=O)O)=C(CSc3nc4ccccc4s3)CSC12", "note": "(configuration not stated)", "values": [
      {"measurement": "k", "setting": "[1]", "result": 0.095, "unit": "h⁻¹"}
    ]},
    {"compound": "Cc1nc(CC(=O)NC2C(=O)N3C(C(=O)O)=C(CSc4c[nH]nn4)CSC23)no1", "note": "(configuration not stated)", "values": [
      {"measurement": "k", "setting": "[1]", "result": 0.026, "unit": "h⁻¹"}
    ]},
    {"compound": "Cn1nnnc1SCC1=C(C(=O)O)N2C(=O)C(NC(=O)C(Br)c3cccs3)C2SC1", "note": "(configuration not stated)", "values": [
      {"measurement": "k", "setting": "[1]", "result": 0.21, "unit": "h⁻¹"}
    ]},
    {"compound": "CSCC1=C(C(=O)O)N2C(=O)C(NC(=O)Cc3cccs3)C2SC1", "note": "(configuration not stated)", "values": [
      {"measurement": "k", "setting": "[2]", "result": 0.079, "unit": "h⁻¹"}
    ]},
    {"compound": "Cc1nc(CC(=O)NC2C(=O)N3C(C(=O)O)=C(CSc4nnc(C)s4)CSC23)no1", "note": "(configuration not stated)", "values": [
      {"measurement": "k", "setting": "[1]", "result": 0.104, "unit": "h⁻¹"}
    ]},
    {"compound": "O=C(COc1ccccc1)NC1C(=O)N2C(C(=O)O)=C(CO)CSC12", "note": "(configuration not stated)", "values": [
      {"measurement": "k", "setting": "[2]", "result": 0.084, "unit": "h⁻¹"}
    ]},
    {"compound": "CC1=C(C(=O)O)N2C(=O)C(NC(=O)Cc3noc(C)n3)C2SC1", "note": "(configuration not stated)", "values": [
      {"measurement": "k", "setting": "[1]", "result": 0.021, "unit": "h⁻¹"}
    ]},
    {"compound": "CC1=C(C(=O)O)N2C(=O)C(NC(=O)Cc3cccs3)C2SC1", "note": "(configuration not stated)", "values": [
      {"measurement": "k", "setting": "[2]", "result": 0.038, "unit": "h⁻¹"}
    ]},
    {"compound": "CC1=C(C(=O)O)N2C(=O)C(N)C2SC1", "note": "(configuration not stated)", "values": [
      {"measurement": "k", "setting": "[2]", "result": 0.0097, "unit": "h⁻¹"}
    ]},
    {"compound": "CC(=O)OCC1=C(C(=O)O)N2C(=O)C(NC(=O)NCc3cccs3)C2SC1", "note": "(configuration not stated)", "values": [
      {"measurement": "k", "setting": "[1]", "result": "> 3", "unit": "h⁻¹"}
    ]},
    {"compound": "CC(=O)OCC1=C(C(=O)O)N2C(=O)C(NC(=O)CSc3ccncc3)C2SC1", "note": "(configuration not stated)", "values": [
      {"measurement": "k", "setting": "[1]", "result": 0.157, "unit": "h⁻¹"}
    ]},
    {"compound": "CC(=O)OCC1=C(C(=O)O)N2C(=O)C(NC(=O)COc3ccccc3)C2SC1", "note": "(configuration not stated)", "values": [
      {"measurement": "k", "setting": "[2]", "result": 0.378, "unit": "h⁻¹"}
    ]},
    {"compound": "CC(=O)OCC1=C(C(=O)O)N2C(=O)C(NC(=O)Cc3cccs3)C2SC1", "note": "(configuration not stated)", "values": [
      {"measurement": "k", "setting": "[2]", "result": "0.349 h⁻¹ and 0.3 h⁻¹"},
      {"measurement": "k", "setting": "[1]", "result": 0.147, "unit": "h⁻¹"}
    ]},
    {"compound": "CC(C(=O)NC1C(=O)N2C(C(=O)O)=C(CSc3nnnn3C)CSC12)c1cccs1", "note": "(configuration not stated)", "values": [
      {"measurement": "k", "setting": "[1]", "result": 0.112, "unit": "h⁻¹"}
    ]},
    {"compound": "Cn1nnnc1SCC1=C(C(=O)O)N2C(=O)C(NC(=O)Cc3cccs3)C2SC1", "note": "(configuration not stated)", "values": [
      {"measurement": "k", "setting": "[1]", "result": 0.126, "unit": "h⁻¹"}
    ]},
    {"compound": "CC1=C(C(=O)O)N2C(=O)C(NC(=O)C(N)C3=CCC=CC3)C2SC1", "note": "(configuration not stated)", "values": [
      {"measurement": "k", "setting": "[2]", "result": 0.067, "unit": "h⁻¹"},
      {"measurement": "k", "setting": "[1]", "result": 0.056, "unit": "h⁻¹"}
    ]},
    {"compound": "CC1=C(C(=O)O)N2C(=O)C(NC(=O)COc3ccccc3)C2SC1", "note": "(configuration not stated)", "values": [
      {"measurement": "k", "setting": "[2]", "result": 0.049, "unit": "h⁻¹"}
    ]},
    {"compound": "Cc1nnc(SCC2=C(C(=O)O)N3C(=O)C(NC(=O)Cc4cccs4)C3SC2)s1", "note": "(configuration not stated)", "values": [
      {"measurement": "k", "setting": "[1]", "result": 0.12, "unit": "h⁻¹"}
    ]},
    {"compound": "O=C(COc1ccccc1)NC1C(=O)N2C(C(=O)[O-])=C(C[n+]3ccccc3)CSC12", "note": "(configuration not stated)", "values": [
      {"measurement": "k", "setting": "[2]", "result": 0.857, "unit": "h⁻¹"}
    ]},
    {"compound": "O=C(Cc1cccs1)NC1C(=O)N2C(C(=O)[O-])=C(C[n+]3ccccc3)CSC12", "note": "(configuration not stated)", "values": [
      {"measurement": "k", "setting": "[2]", "result": "0.675 h⁻¹ and 1.08 h⁻¹"},
      {"measurement": "k", "setting": "[1]", "result": 0.53, "unit": "h⁻¹"}
    ]},
    {"compound": "CC(=O)OCC1=C(C(=O)O)N2C(=O)[C@@H](N)[C@H]2SC1", "values": [
      {"measurement": "k", "setting": "[1]", "result": 0.037, "unit": "h⁻¹"}
    ]},
    {"compound": "Cn1nnnc1SCC1=C(C(=O)O)N2C(=O)C(NC(=O)C(C(=O)[O-])c3cccs3)C2SC1.[Na+]", "note": "(configuration not stated)", "values": [
      {"measurement": "k", "setting": "[1]", "result": 0.122, "unit": "h⁻¹"}
    ]},
    {"compound": "CC(=O)OCC1=C(C(=O)O)N2C(=O)C(NC(=O)Cc3ccccc3)C2SC1", "note": "(configuration not stated)", "values": [
      {"measurement": "k", "setting": "[2]", "result": 0.36, "unit": "h⁻¹"}
    ]},
    {"compound": "CC1=C(C(=O)O)N2C(=O)C(NC(=O)Cc3ccccc3)C2SC1", "note": "(configuration not stated)", "values": [
      {"measurement": "k", "setting": "[2]", "result": 0.033, "unit": "h⁻¹"},
      {"measurement": "k", "setting": "[1]", "result": 0.017, "unit": "h⁻¹"}
    ]},
    {"compound": "NC(=O)c1ccc[n+](CC2=C(C(=O)[O-])N3C(=O)C(NC(=O)Cc4cccs4)C3SC2)c1", "note": "(configuration not stated)", "values": [
      {"measurement": "k", "setting": "[1]", "result": 0.57, "unit": "h⁻¹"}
    ]},
    {"compound": "Cc1nnc(SCC2=C(C(=O)O)N3C(=O)[C@@H](NC(=O)Cn4cnnn4)[C@H]3SC2)s1", "note": "[CEFAZOLIN]", "values": [
      {"measurement": "k", "setting": "[2]", "result": 0.217, "unit": "h⁻¹"},
      {"measurement": "k", "setting": "[1]", "result": 0.107, "unit": "h⁻¹"}
    ]},
    {"compound": "CC1=C(C(=O)O)N2C(=O)[C@@H](NC(=O)[C@H](N)c3ccccc3)[C@H]2SC1", "note": "[CEPHALEXIN ANHYDROUS]", "values": [
      {"measurement": "k", "setting": "[2]", "result": 0.145, "unit": "h⁻¹"},
      {"measurement": "k", "setting": "[1]", "result": 0.058, "unit": "h⁻¹"}
    ]}
  ]
}
